Screening data as filed in PubChem BioAssay.
Shown are actives, neighbours in structure and some others; about 1.9% of the full set was active somewhere.
HCV core dimer – HCV core protein dimerization inhibition; TR-FRET GST/Flag-core106 dimerization, 1536-well; inhibition, % at 5 µM; actives 0.33% (n = 300,000); AID 1899;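 active = inhibition above the mean of all tested compounds plus 3 SD, set per screening campaign, cut at about 45% in these data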
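System: GST-tagged and Flag-tagged HCV core protein residues 1-106 / Input: core106 proteins, GST 13.5 nM and Flag 17 nM / Buffer or medium: KF-containing HEPES buffer, pH 7.45, DTT, CHAPS, BSA / Probe or stimulus: Eu-anti-GST and XL665-anti-Flag labelled anti-tag antibodies / Schedule: 4 h, 22.5 °C incubation / Technique: TR-FRET 671 and 617 nm emission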
EBNA-1 inh – blocks EBNA-1 binding to DNA | EBNA-1 DNA binding, fluorescence polarization | inhibition, % at 14.8 µM | actives 0.34% (n = 300,000) | AID 1950; in the data active = inhibition above about 28%
ZTA counter – counter-screen for EBNA-1 inhibitors: inhibitors of Epstein-Barr virus ZTA; P03206; ZTA-DNA binding, fluorescence polarization; inhibition, % at 11 µM; actives 0.15% (n = 320,000); in the data active = inhibition above about 33%
Target sequence (P03206 whole entry, looked up): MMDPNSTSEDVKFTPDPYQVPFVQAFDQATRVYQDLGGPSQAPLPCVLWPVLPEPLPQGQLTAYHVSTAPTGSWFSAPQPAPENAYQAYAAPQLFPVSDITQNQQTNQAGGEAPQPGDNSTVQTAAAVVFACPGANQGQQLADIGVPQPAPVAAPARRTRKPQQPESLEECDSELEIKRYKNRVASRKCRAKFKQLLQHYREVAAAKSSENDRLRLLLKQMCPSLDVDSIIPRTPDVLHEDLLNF
NS3 helicase inh – inhibitors of Hepatitis C virus NS3 helicase | NS3 helicase DNA unwinding, Cy5 molecular beacon fluorescence | inhibition, % at 10.9 µM | actives 0.56% (n = 290,000);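 active = inhibition above the mean of all tested compounds plus 3 SD, set per campaign, cut at about 35% in these data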;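 also: 0% = DMSO wells and 100% = thioflavine S control wells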
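System: Hepatitis C virus NS3 helicase domain fragment enzyme | Reagent: Annealed dual-labelled DNA beacon duplex, ATP-started | Compound dosing: 10.9 µM single point, 0.8% DMSO | Incubation: 1 h reaction at 25 °C, ATP-initiated | Technique: Cy5 fluorescence | Evaluation: Percent inhibition from t60/t0 fluorescence ratio | Benchmarks: Low DMSO, high thioflavine S at 110 µM | Replication: Singlicate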
PP1 inh – blocks human PP1-alpha phosphatase, a PP5 counter-screen; P62136; inhibition, % at 6.7 µM; actives 0.9% (n = 320,000); purified PP1alpha, OMFP fluorescence;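 active = inhibition above the mean inhibition of all tested compounds plus 3 SD, computed separately for each screening campaign, cut at about 15% in these data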
Target sequence (P62136 whole entry, looked up): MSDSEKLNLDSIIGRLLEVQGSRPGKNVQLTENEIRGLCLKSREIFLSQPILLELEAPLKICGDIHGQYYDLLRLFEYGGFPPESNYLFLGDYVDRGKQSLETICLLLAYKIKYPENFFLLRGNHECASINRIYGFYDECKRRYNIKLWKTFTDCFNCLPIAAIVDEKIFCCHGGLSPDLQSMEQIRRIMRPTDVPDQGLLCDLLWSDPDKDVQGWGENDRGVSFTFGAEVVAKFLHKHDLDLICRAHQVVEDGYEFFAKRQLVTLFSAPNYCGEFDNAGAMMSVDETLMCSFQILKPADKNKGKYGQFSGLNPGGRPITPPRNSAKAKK
PP1 confirm – human PP1 phosphatase inhibition, confirmation; shares compounds with PP1 inh; purified PP1alpha, OMFP substrate fluorescence; inhibition, % at 6.7 µM; actives 52% (n = 1,900); AID 2358;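 active = mean PP1 inhibition above a set limit taken from the earlier primary screen, cut at about 15% in these data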
PP5 inh counter – PP5 phosphatase inhibition, counter-screen for PP1 inhibitors; purified PP5c, OMFP fluorescence; inhibition, % at 6.7 µM; actives 4% (n = 1,900); shares compounds with PP1 inh;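 active = mean PP5 inhibition over triplicate wells above about 9.5% taken from the earlier PP1 screen, limit read from the data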
An asterisk follows results filed as active; x = not tested or not shown.

SMILES	HCV core dimer	EBNA-1 inh	ZTA counter	NS3 helicase inh	PP1 inh	PP1 confirm	PP5 inh counter
O=C(NCCCCc1ccccc1)C12CN(Cc3ccccc3)CC1C(c1cccc([N+](=O)[O-])c1)=NO2 (stereo not given)	5	8	7	-13	24*	7	0
O=C(NCc1ccc2c(c1)OCO2)c1ccc2c(c1)S(=O)(=O)c1ccccc1C2=O	6	-2	11	x	10	x	x
CCN1CCN(Cc2ccc(NC(=O)c3ccc(C)c(NC(=O)c4ccno4)c3)cc2C(F)(F)F)CC1	-11	7	-5	x	-1	x	x
COc1cccc2c(=O)c3cccc(N)c3[nH]c12	23	-2	-12	0	20*	19*	13*
CCc1ccccc1NC(=O)CCS(=O)(=O)c1ccc(OC)cc1	-288	10	20	20	37*	-2	-5
CCOc1ccc(/C=C2\SC(=S)N(CCC(=O)N(CCO)c3ccccc3)C2=O)cc1	12	-3	0	-5	22*	8	4
NC(=O)c1ccccc1OCC(=O)N1CCc2ccccc2C1	-4	5	-19	8	-3	x	x
COc1cc(/C=C2\C(C)=C(C#N)c3nc(N)c(C#N)c(C)c32)ccc1OCC(=O)O	-11	-3	-26	12	30*	7	0
CC1=C(C(=O)Nc2ccccc2)C(c2ccc(C)cc2)N=C(Nc2nc3ccccc3o2)N1 (stereo not given)	15	-13	-18	1	23*	25*	0
Cc1ccc2nc(N3C(=O)C(O)=C(C(=O)c4ccco4)C3c3cccs3)sc2c1 (stereo not given)	-9	21	8	24	28*	28*	0
CCOC(=O)Cn1c(=NC(=O)c2cc(-c3cccs3)nc3ccccc23)sc2cc(S(N)(=O)=O)ccc21	-10	14	12	2	5	x	x
COc1ccccc1NC(CC(=O)c1ccccc1)C(=O)OCC(=O)c1ccc(F)cc1 (stereo not given)	3	6	-11	3	2	x	x
CC(Oc1ccc(F)cc1)C(=O)Nc1nc(-c2ccccn2)cs1 (stereo not given)	-2	2	-10	x	21*	32*	0
O=C(O)CSc1nnc(COc2ccc(Br)cc2)n1-c1ccccc1	-1	-14	-8	13	31*	3	2
O=C1OC(/C=C/c2ccccc2)=NC/1=C/C=C/c1ccccc1	19	4	0	17	2	x	x
O=[N+]([O-])c1ccc(S(=O)(=O)Nc2nnc(C3CCCCC3)s2)cc1	5	-15	6	-24	6	x	x
COc1cnc(-c2ccccn2)nc1Oc1ccccc1Cl	-3	10	15	2	30*	38*	1
O=C(Nc1ccc(C(=O)N2CCCC2)cc1)c1ccc(F)cc1Cl	-13	7	-6	9	-2	x	x
CCOC(=O)c1[nH]c2ccc(OC)cc2c1NC(=O)c1ccc2c(c1)OCO2	-1	-20	4	-6	0	x	x
CCOC(=O)C1CCCN(S(=O)(=O)c2ccc(S(=O)(=O)N(CC)CC)cc2)C1 (stereo not given)	5	0	16	3	4	x	x
O=C(COc1ccccc1)NCC(=O)N/N=C/c1cc(Br)ccc1OCc1ccccc1	18	-1	17	2	5	x	x
O=c1cc(CN2CCc3ccccc32)nc2sccn12	86*	5	4	0	24*	31*	-3
CC1CCCC(C)N1C(=O)COC(=O)Cc1c[nH]c2ccccc12 (stereo not given)	0	-8	4	x	-2	x	x
CC(=O)Nc1ccc(S(=O)(=O)/N=C2/NC(=O)/C(=C\c3ccco3)S2)cc1	-3	2	-8	16	-3	x	x
O=C(CCC1CCN(Cc2ccc(C#CCCO)cc2)CC1)NC1CC1	-1	0	-4	-1	1	x	x
SMILES	HCV core dimer	EBNA-1 inh	ZTA counter	NS3 helicase inh	PP1 inh	PP1 confirm	PP5 inh counter
O=C(COC(=O)Cc1ccsc1)Nc1ccc(Cl)cn1	x	x	3	x	0	x	x
CCCCCCc1cc2cc(-c3nnc(-c4ccccc4OC)o3)c(=O)oc2cc1O	17	6	4	5	20*	2	-13
O=C(NCCC1CCCCN1S(=O)(=O)c1ccc(Cl)cc1)C(=O)NCc1ccncc1 (stereo not given)	0	-6	7	x	31*	-3	1
O=C(CCN1C(=O)C2CC=CCC2C1=O)Nc1cc(C(F)(F)F)ccc1N1CCCC1 (stereo not given)	2	6	11	x	-5	x	x
Clc1ccc(-c2nc(Cc3ccccc3Cl)no2)cc1	5	-3	3	1	4	x	x
Cc1ccc(Cn2c(C3CCCN3c3nc(-c4ccc(F)cc4)cs3)nc3cc(C(F)(F)F)ccc32)cc1 (stereo not given)	-2	-2	-6	x	2	x	x
COC(=O)c1ccccc1NC1=C/C(=N\S(=O)(=O)c2ccc(C(=O)O)cc2)c2ccccc2C1=O	23	-10	3	-18	5	x	x
COc1ccc(C=O)cc1OC(=O)N1CCOCC1	5	7	-7	-20	-8	x	x
Cc1cc(C(=O)N/N=C/C=C/c2ccccc2)n[nH]1	-2	7	-10	8	-5	x	x
O=C(CSc1nnc2ccc(-c3ccc(Br)cc3)nn12)NCC1CCCO1 (stereo not given)	-8	7	-17	x	-3	x	x
CCOC(=O)c1c(NC(=O)CSc2nnc3c(n2)[nH]c2ccccc23)sc2c1CCN(C)C2	33	-5	1	-28	18*	11	-1
Clc1ccc(C2=Nn3c(nnc3-c3cc(-c4ccccc4)n[nH]3)SC2)cc1	24	5	9	-1	23*	16*	-1
O=C(N/N=C/c1cc([N+](=O)[O-])cc([N+](=O)[O-])c1O)/C(=C\c1cccs1)NC(=O)c1ccccc1	12	-2	2	22	21*	30*	-3
O=C(NCc1n[nH]c(=S)n1-c1ccc(Br)cc1)c1cccs1	1	13	11	-9	0	x	x
COc1cc(OC)c2cc(C(=O)N/N=C/c3cccc(OC)c3O)[nH]c2c1	-12	-2	4	7	8	x	x
O=C(CSc1nnc(-c2ccc(O)cc2)n1Cc1ccco1)c1cccs1	5	-31	-5	3	30*	-7	-8
CC(C)=NNC(=O)c1c(O)c2ccccc2[nH]c1=O	1	-11	-18	-8	21*	9	-2
Cc1ccc(N2C(=O)c3ccccc3C2C(=O)c2ccc(C)c(C)c2O)cc1 (stereo not given)	8	4	5	15	9	x	x
O=C(Nc1ccc(-c2nc3ncccc3o2)cc1)c1ccco1	16	-10	-8	6	6	x	x
CCCc1ccc2oc(C(=O)N3CCNC(=O)C3CC(=O)OC)c(C)c2c1 (stereo not given)	-22	4	-28	-3	-1	x	x
